# Compounds with a hit are over-represented: about 1.7% of the library has one in this group of screens.
# Vif inh: inhibitors of HIV Vif. HEK293T cells, Vif self-association by quenched fluorescence, imaging, 24 h. inhibition, % at 7.49 µM. 340,000 tested, 0.35% active; in the data active means inhibition above about 50%, passing the limit was not always enough
# CaV13 ICDI inh: Disruptors of the CACNA1D IQ motif to Ca2+-dependent inactivation inhibitor domain association, primary screening, Förster resonance energy transfer in intact living …; inhibition, % at 12.3 µM; 340,000 tested, 0.098% active; AID 743397; HEK cells, CFP/YFP FRET ICDI-IQ, plate reader, 10 min; percent FRET-ratio fall versus neutral wells;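 active means mean replicate inhibition of at least 30% and at least 1% of replicates passing that level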
# NTR1 ag: activates human neurotensin receptor 1 | NTR1-U2OS beta-arrestin-GFP spot imaging, agonist mode | activation, % at 20 µM | 330,000 tested, 0.17% active | AID 493036;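 active means activation at or above 40% of the spot to cytoplasm intensity ratio, with at least 20 cells analyzed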
# Target sequence (P30989 whole entry, looked up): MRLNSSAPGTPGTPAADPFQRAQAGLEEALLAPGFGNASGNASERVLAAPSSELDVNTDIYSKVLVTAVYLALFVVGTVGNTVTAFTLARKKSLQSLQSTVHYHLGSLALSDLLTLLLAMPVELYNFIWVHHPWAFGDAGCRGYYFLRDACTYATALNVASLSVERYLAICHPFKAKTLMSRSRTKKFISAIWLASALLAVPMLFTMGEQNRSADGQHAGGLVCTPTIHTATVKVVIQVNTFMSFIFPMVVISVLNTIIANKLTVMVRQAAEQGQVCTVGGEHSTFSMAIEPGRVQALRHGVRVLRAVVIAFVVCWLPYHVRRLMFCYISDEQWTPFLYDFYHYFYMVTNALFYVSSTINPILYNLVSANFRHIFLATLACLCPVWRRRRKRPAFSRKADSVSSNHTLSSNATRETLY
# SR-BI uptake up: enhances SR-BI lipid uptake from DiI-HDL | CHO ldlA[mSR-BI] cells, DiI-HDL uptake fluorescence, 3 h; 100 = double the neutral-control signal | 320,000 tested, 0.096% active | activation, % at 12.5 µM;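 active means mean replicate activation of at least 60% and every replicate at or above 60%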
#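 Assay system: LDL receptor-deficient CHO ldlA cells overexpressing murine SR-BI / Medium: BSA-supplemented, HEPES-buffered Ham's F12, pH 7.4 / Probe or stimulus: DiI-labelled HDL at 10 µg/mL final / Timing: compound with DiI-HDL co-incubation, 3 h at 37 °C / Technique: bottom-read cell fluorescence after medium removal, ex 550/em 595 nm / Measure: HDL uptake via cellular fluorescence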
# V-ATPase pHluor: yeast V-ATPase proton transport regulation by pHLuorin; 350,000 tested, 0.37% active; S. cerevisiae, pHLuorin cytosolic pH fluorescence; response, % at 10 µM; AID 504577; in the data active means response mostly above about 7.3%, no sharp cut-off; inactive means mostly below about 5.4%; further: actives read high
# SR-BI DiI inh: mouse SR-BI HDL lipid transfer inhibition; Q61009; ldlA[mSR-BI] CHO cells, DiI-HDL uptake fluorescence, 3 h; inhibition, % at 12.5 µM; 320,000 tested, 0.96% active; AID 488896;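 active means mean replicate inhibition of at least 70% and a set share of replicates each scoring 70 or more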
# NTR1 ag confirm: confirmation of agonists of human NTR1 | shares compounds with NTR1 ag | NTR1-U2OS beta-arrestin-GFP translocation imaging | activation, % at 20 µM | 480 tested, 38% active;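 active means mean activation at 20 µM of at least 40%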
# V-ATPase pH SP: modulates yeast V-ATPase proton transport; shares compounds with V-ATPase pHluor; S. cerevisiae pHLuorin cytosolic pH; response, % at 10 µM; 980 tested, 2% active; AID 602197; in the data active means response above about 24%
# Numbers stand for hits; - = inactive; ? = inconclusive; . = no result shown.
SMILES,Vif inh,CaV13 ICDI inh,NTR1 ag,SR-BI uptake up,V-ATPase pHluor,SR-BI DiI inh,NTR1 ag confirm,others
COc1ccc(Oc2cc(NC(=O)c3nn(C)cc3[N+](=O)[O-])cc([N+](=O)[O-])c2)cc1,-,-,61,-,-,-,67,
COC(=O)C1=C(c2cccc(C#N)c2)C[C@@H]2CC[C@H]1N2C(=O)NCCOc1ccccc1Cl,-,-,-,-,-,-,.,
Cc1cc(C)cc(N2C(=O)NC(=O)/C(=C/c3cccn3-c3ccc(Cl)cc3)C2=O)c1,-,-,44,-,-,-,61,
C=CCn1c(O)c(C(CC)=NCC2CCCO2)c(=O)[nH]c1=O (stereo unspecified),-,-,-,-,-,-,.,
Clc1ccc(OCC#CCN2CCCCCC2)cc1,-,-,-,-,-,-,.,
C/C(=N\N1CCCCCC1)c1c(O)n(-c2ccc(C)cc2)c(=O)[nH]c1=O,68,-,-,-,8.7,-,.,V-ATPase pH SP=-
COC(=O)C(O)(c1ccc(N=Cc2ccccc2O)c(C)c1)C(F)(F)F (stereo unspecified),-,-,-,-,-,-,.,
CN(C)c1ccc(/C=C/[N+](=O)[O-])cc1,-,-,-,-,-,-,.,
Cc1ccc([N+](=O)[O-])cc1,-,.,-,-,21,-,.,V-ATPase pH SP=-
CC1=Nc2ccccc2/C1=C/c1c(O)[nH]c(=O)[nH]c1=O,?,-,-,-,-,-,.,
Oc1ccc(C(=C(Cl)Cl)c2ccc(O)cc2)cc1,.,.,-,.,.,.,.,
Cc1cccc(N2C(=O)NC(=O)/C(=C\c3cccn3-c3ccc(Cl)cc3)C2=O)c1,-,-,48,.,-,-,82,
Oc1ccc(CC2(N3CCCC3)CCCCC2)cc1,-,-,-,-,-,-,.,
O=C1NC(=O)C(=Cc2cn(CCOc3ccc4c(c3)OCO4)c3ccccc23)C(=O)N1,-,.,54,-,-,-,63,
CC(=O)OC(C)(C)/C=C/C(=O)[C@](C)(O)C1[C@H](O)C[C@@]2(C)C3CC=C4C(C[C@H](O)C(=O)C4(C)C)[C@]3(C)C(=O)C[C@]12C (stereo partly specified),.,.,-,-,-,-,.,
COc1ccc(CC(C)NC2CCCCCC2)cc1 (stereo unspecified),-,-,-,-,-,-,.,
Cc1cccc(N2C(=O)NC(=O)/C(=C\C=C\c3ccco3)C2=O)c1,-,-,-,.,-,.,.,
COc1cc(C2c3cc4c(c(O)c3CC3COC(=O)C32)OCO4)cc(OC)c1OC (stereo unspecified),-,-,.,-,-,-,.,
CCN(CC)c1ccc(C=C2C(=O)NC(=S)NC2=O)cc1,-,-,71,-,-,-,95,
Cc1ccc2nc(N3CCN(C)CC3)[nH]c2c1,-,-,-,-,12,-,.,V-ATPase pH SP=-
Cc1ccc(C(=O)N[C@@H](C)CN2C3=NC[C@H](Cc4ccccc4)N3C[C@H]2Cc2ccc(O)cc2)cc1Br,.,.,52,.,.,.,-,
C/C(=C\c1ccc(N(C)C)cc1)[N+](=O)[O-],-,-,53,-,-,-,73,
COC(=O)c1ccc(NC(=O)CSc2nc3ccc(N4C(=O)C5C6C=CC(C6)C5C4=O)cc3s2)cc1 (stereo unspecified),-,-,63,-,-,-,56,
C=CCN1C(=O)/C(=C/c2ccc(Br)s2)C(=O)NC1=S,-,-,-,-,-,-,.,
NC(N)=N/N=C/c1ccc(N(c2ccccc2)c2ccccc2)cc1,-,-,64,-,-,-,-,
O=C1NC(=O)N(Cc2ccc(F)cc2)C(=O)/C1=C/c1cccs1,-,-,53,-,-,-,45,
CC1CCC(C(C)C)C(OC(=O)Cn2c(COc3ccccc3)[n+](C)c3ccccc32)C1 (stereo unspecified),-,-,59,.,-,.,68,
COc1ccc(CC2C(=O)NC(=O)N(c3ccccc3)C2=O)c(OC)c1 (stereo unspecified),-,-,-,.,-,.,.,
COc1cccc(C(c2nnnn2C2CCCCC2)N2CCC3(CC2)C(=O)NCN3c2ccccc2)c1OC (stereo unspecified),-,-,.,.,.,.,.,
Nc1ccc(Cl)cc1C(=O)c1ccccc1,-,-,100,-,-,-,-,
